Calls of active or inactive are those of the source. The calls are words filed in the database; no cut-off is given here.
What was measured:
[1] = Growth inhibition of human NCI60 cells after 48 hrs by SRB assay; format: functional; details: NCI60, 48 h; for CC50: read-out: LC50 (the source's name)
[2] = tested on: Calf thymus DNA; assay: Binding affinity to calf thymus DNA assessed as change in melting temperature after 4 hrs; format: nucleic-acid assay; details: Bos taurus
Outline: (§1)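 Calf thymus DNA at a fixed 100 μM (DNAp, 50 μM bp) in pH 7.00 buffer of 10 mM NaH₂PO₄/Na₂HPO₄ and 1 mM Na₂EDTA, 1:5 ligand/DNAp ratio, DMSO ≤0.3% v/v. Mixture kept at 37 °C for the stated time, then melted while absorbance at 260 nm was monitored. Tm taken at the midpoint of the normalized profile; ΔTm = Tm(DNA+ligand) − Tm(DNA), corrected for DMSO; mean of at least three runs.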

[3] = tested on: HCT-116; assay: Antitumor activity against human HCT116 cells xenografted in nu/nu BALB/c mouse assessed as delay in tumor growth at 300 ug/kg, iv; format: functional, cell-based
Outline: (§2)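 Female nu/nu-BALB/c athymic nude mice bearing subcutaneous flank HCT 116 xenografts (10⁷ cells), dosed once intravenously at 300 μg/kg in 1% DMSO/saline once tumours reached 50-100 mm³; vehicle-only controls. Tumours measured by calliper 3 times a week (width² × length/2), expressed as volume relative to day 1. Body weight monitored daily over 12 days as % change from day 1.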

[4] = tested on: Mus musculus; assay: Toxicity in human HCT116 xenografter nu/nu BALB/c mouse assessed as change in body weight at 300 ug/kg, iv; format: organism-based; details: in vivo, 0.3 mg/kg; outline: as §2
[5] = tested on: Calf thymus DNA; assay: Binding affinity to calf thymus DNA assessed as change in melting temperature after 18 hrs; format: nucleic-acid assay; details: Bos taurus; outline: as §1
[6] = tested on: K562; assay: Cytotoxicity against human K562 cells after 96 hrs by alamar blue assay; format: functional, cell-based; details: K562, 96 h
Outline: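 K562 cells kept in RPMI with 10% fetal calf serum and 2 mM glutamine, seeded at 10⁴ cells/mL. Compounds serially diluted in DMSO and added in triplicate; exposure 96 h at 37 °C, 5% CO₂. Alamar Blue (1 μM final) then added for a further 4 h; read by fluorescence emission at 580-620 nm.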

**Q.** For `COc1cc2c(cc1OC)C(=O)N1C=C(c3ccc4ncccc4c3)C[C@H]1C=N2`, which GI50 [1] is on record?
**A.** Its GI50 is 0.4 nM.

**Q.** And the TGI [1]?
**A.** The TGI was 4 nM.

**Q.** What about the CC50 [1] of the same molecule?
**A.** The CC50 was 190 nM.

**Q.** And the ΔTm [2]?
**A.** Its ΔTm is 19.9 °C.

**Q.** And the Activity [3]?
**A.** Its Activity is “Active”.

**Q.** What about the Activity [4] of the same molecule?
**A.** The Activity was “Non-toxic”.

**Q.** What about the ΔTm [5] of the same molecule?
**A.** The ΔTm was 20.5 °C.

**Q.** What about the IC50 [6] of the same molecule?
**A.** The IC50 was 1.4 nM.

**Q.** For `COc1cc2c(cc1OC)C(=O)N1C=C(c3ccc(C)cc3)C[C@H]1C=N2`, which GI50 [1] is on record?
**A.** Its GI50 is 2 nM.

**Q.** What about the TGI [1] of the same molecule?
**A.** Its TGI is 180 nM.

**Q.** And the CC50 [1]?
**A.** The CC50 was 8900 nM.

**Q.** What about the ΔTm [2] of the same molecule?
**A.** Its ΔTm is 9.8 °C.

**Q.** What about the ΔTm [5] of the same molecule?
**A.** The ΔTm was 10.1 °C.

**Q.** And the IC50 [6]?
**A.** The IC50 was 0.28 nM.

**Q.** Which results are given for `COc1cc2c(cc1OC)C(=O)N1C=C(c3ccc(F)cc3)C[C@H]1C=N2`?
**A.** GI50 [1]: 2 nM; TGI [1]: 120 nM; CC50 [1]: 11200 nM; ΔTm [2]: 10.4 °C; ΔTm [5]: 10.6 °C; IC50 [6]: 1.6 nM

**Q.** Which GI50 [1] does the source give for `COc1cc2c(cc1OC)C(=O)N1C=C(c3ccccc3C)C[C@H]1C=N2` here?
**A.** Its GI50 is 12 nM.

**Q.** And the TGI [1]?
**A.** The TGI was 250 nM.

**Q.** And the CC50 [1]?
**A.** The CC50 was 10700 nM.

**Q.** And the ΔTm [2]?
**A.** The ΔTm was 6.8 °C.

**Q.** What about the ΔTm [5] of the same molecule?
**A.** Its ΔTm is 6.9 °C.

**Q.** What about the IC50 [6] of the same molecule?
**A.** Its IC50 is 9.3 nM.

**Q.** Which results are given for `COc1cc2c(cc1OC)C(=O)N1C=C(c3ccc(C(F)(F)F)cc3)C[C@H]1C=N2`?
**A.** GI50 [1]: 4 nM; TGI [1]: 30 nM; CC50 [1]: 1660 nM; ΔTm [2]: 11.7 °C; ΔTm [5]: 11.9 °C; IC50 [6]: 24.3 nM

**Q.** For `COc1cc2c(cc1OC)C(=O)N1C=C(c3ccc(C#N)cc3)C[C@H]1C=N2`, which GI50 [1] is on record?
**A.** The GI50 was 3 nM.

**Q.** What about the TGI [1] of the same molecule?
**A.** Its TGI is 150 nM.

**Q.** What about the CC50 [1] of the same molecule?
**A.** Its CC50 is 7410 nM.

**Q.** What about the ΔTm [2] of the same molecule?
**A.** The ΔTm was 10.9 °C.

**Q.** What about the ΔTm [5] of the same molecule?
**A.** The ΔTm was 11 °C.

**Q.** What about the IC50 [6] of the same molecule?
**A.** The IC50 was 19.8 nM.

**Q.** Which results are given for `COc1cc2c(cc1OC)C(=O)N1C=C(c3ccc(-c4ccccc4)cc3)C[C@H]1C=N2`?
**A.** GI50 [1]: 8 nM; TGI [1]: 90 nM; CC50 [1]: 3630 nM; ΔTm [2]: 8.1 °C; ΔTm [5]: 8.4 °C; IC50 [6]: 19.6 nM

**Q.** With `COc1cc2c(cc1OC)C(=O)N1C=C(c3cnc4ccccc4c3)C[C@H]1C=N2` as the molecule, how does the GI50 [1] read?
**A.** The GI50 was 0.1 nM.

**Q.** What about the TGI [1] of the same molecule?
**A.** Its TGI is 1 nM.

**Q.** And the CC50 [1]?
**A.** The CC50 was 180 nM.

**Q.** What about the ΔTm [2] of the same molecule?
**A.** The ΔTm was 18.1 °C.

**Q.** What about the ΔTm [5] of the same molecule?
**A.** Its ΔTm is 18.2 °C.

**Q.** What about the IC50 [6] of the same molecule?
**A.** Its IC50 is 8.9 nM.

**Q.** For `CO[C@H]1Nc2c(ccc(C)c2O)C(=O)N2C=C(/C=C/C(N)=O)C[C@@H]12` [ANTHRAMYCIN METHYL ETHER], which GI50 [1] is on record?
**A.** Its GI50 is 13 nM.

**Q.** And the TGI [1]?
**A.** Its TGI is 1580 nM.

**Q.** And the CC50 [1]?
**A.** Its CC50 is 24500 nM.

**Q.** And the ΔTm [2]?
**A.** The ΔTm was 11.2 °C.

**Q.** And the ΔTm [5]?
**A.** Its ΔTm is 13 °C.

**Q.** And the IC50 [6]?
**A.** Its IC50 is 8 nM.

**Q.** With `COc1cc2c(cc1OC)C(=O)N1C=C(c3ccc(N(C)C)cc3)C[C@H]1C=N2` as the molecule, how does the GI50 [1] read?
**A.** The GI50 was 3 nM.

**Q.** And the TGI [1]?
**A.** Its TGI is 40 nM.

**Q.** What about the CC50 [1] of the same molecule?
**A.** Its CC50 is 3230 nM.

**Q.** What about the ΔTm [2] of the same molecule?
**A.** The ΔTm was 7.6 °C.

**Q.** And the ΔTm [5]?
**A.** Its ΔTm is 8 °C.

**Q.** And the IC50 [6]?
**A.** Its IC50 is 32.1 nM.

**Q.** Which GI50 [1] does the source give for `COc1cc2c(cc1OC)C(=O)N1C=C(c3ccc(N)cc3)C[C@H]1C=N2` here?
**A.** The GI50 was 2 nM.

**Q.** What about the TGI [1] of the same molecule?
**A.** Its TGI is 30 nM.

**Q.** And the CC50 [1]?
**A.** Its CC50 is 4790 nM.

**Q.** And the ΔTm [2]?
**A.** The ΔTm was 6.2 °C.

**Q.** What about the ΔTm [5] of the same molecule?
**A.** Its ΔTm is 6.5 °C.

**Q.** What about the IC50 [6] of the same molecule?
**A.** The IC50 was 14 nM.

**Q.** What does the source list for `COc1cc2c(cc1OC)C(=O)N1C=C(c3ccc(C(C)(C)C)cc3)C[C@H]1C=N2`?
**A.** GI50 [1]: 2 nM; TGI [1]: 50 nM; CC50 [1]: 1940 nM; ΔTm [2]: 9 °C; ΔTm [5]: 9.2 °C; IC50 [6]: 47.8 nM

**Q.** With `CCc1ccc(C2=CN3C(=O)c4cc(OC)c(OC)cc4N=C[C@@H]3C2)cc1` as the molecule, how does the GI50 [1] read?
**A.** The GI50 was 1 nM.

**Q.** And the TGI [1]?
**A.** The TGI was 70 nM.

**Q.** What about the CC50 [1] of the same molecule?
**A.** Its CC50 is 4170 nM.

**Q.** And the ΔTm [2]?
**A.** The ΔTm was 9.4 °C.

**Q.** What about the ΔTm [5] of the same molecule?
**A.** Its ΔTm is 9.7 °C.

**Q.** And the IC50 [6]?
**A.** The IC50 was 79.5 nM.

**Q.** With `COc1cc2c(cc1OC)C(=O)N1C=C(c3cccs3)C[C@H]1C=N2` as the molecule, how does the GI50 [1] read?
**A.** The GI50 was 10 nM.

**Q.** What about the TGI [1] of the same molecule?
**A.** The TGI was 150 nM.

**Q.** What about the CC50 [1] of the same molecule?
**A.** Its CC50 is 740 nM.

**Q.** What about the ΔTm [2] of the same molecule?
**A.** The ΔTm was 12.7 °C.

**Q.** And the ΔTm [5]?
**A.** Its ΔTm is 13 °C.

**Q.** What about the IC50 [6] of the same molecule?
**A.** The IC50 was 1.1 nM.

**Q.** Which results are given for `COc1ccc(C2=CN3C(=O)c4cc(OC)c(OC)cc4N=C[C@@H]3C2)cc1`?
**A.** GI50 [1]: 1 nM; TGI [1]: 150 nM; CC50 [1]: 910 nM; ΔTm [2]: 10.5 °C; ΔTm [5]: 10.6 °C; IC50 [6]: 4.9 nM

Source: ChEMBL document CHEMBL1165887, “Structure-activity relationships of monomeric C2-aryl pyrrolo[2,1-c][1,4]benzodiazepine (PBD) antitumor agents” (J Med Chem, 2010)
